According to PMC11645202 (Bioorganic & medicinal chemistry, 2024):
Where two headings read alike, the source gives them in different places. Marks after values point to notes of the source that are not given here.

Tests used:
[1] = system: MCF-7 human breast carcinoma cells; settings: read-out: MCF-7 IC50; inhibition of growth; cited from earlier work
[2] = system: tubulin; settings: compound 5 μM, cited from earlier work
[3] = system: MCF-7 human breast carcinoma cells; test: MCF-7 cell proliferation assay; assay type: cell-based
How it was run: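 MCF-7 human breast carcinoma cells grown 24 h without drug, then 48 h with varying concentrations of test compound. Growth read as total cell protein by sulforhodamine B staining; IC50 taken as concentration inhibiting cell growth.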

[4] = system: pancreatic cancer cells (MiaPaca-2); test: Cytotoxicity in pancreatic cancer cells, Promega CellTiter assay kit; assay type: cell-based
[5] = system: A-10 cells; test: Cellular microtubule loss by indirect immunofluorescence; assay type: cell-based; settings: 20 μM compound 8c; 15 μM compound 13; 2.5 μM compound 18 (Figure 5)
[6] = system: tubulin; test: Inhibition of tubulin polymerization; assay type: biochemical; settings: for IC50: read-out: Tubulin Assembly IC50, tubulin at 10 μM
[7] = system: colon cancer cell line HCT-16; test: Cytotoxicity in colon cancer cells, Promega CellTiter assay kit; assay type: cell-based
[8] = system: A-10 cells; settings: read-out: A-10 EC50 (cellular microtubule loss); cited from earlier work

COc1ccc(/C=C\c2cc(OC)c(OC)c(OC)c2)cc1B(O)O [Compound 1]
IC50 [1]: 17 ± 5 nM
[3H]Colchicine Binding inhibition ([2]; tubulin 1 μM, [3H]colchicine 5 μM): 79 ± 2^e %

COc1ccc(C(=O)c2cc(OC)c(OC)c(OC)c2)cc1O [Phenstatin, reference compound]
IC50 [1]: 440 ± 70 nM
[3H]Colchicine Binding inhibition [2]: 86^f %

COc1ccc(C(=O)c2cc(OC)c(OC)c(OC)c2)cc1B(O)O [Compound 18, [2-Methoxy-5-(3,4,5-trimethoxybenzoyl)phenyl]boronic acid]
cytotoxicity in MCF-7 cells (in words) [3]: mid-nanomolar cytotoxicity
activity in MiaPaca-2 (in words) [4]: potency comparable to that of CA-4 and phenstatin
effects on interphase microtubules in A-10 cells [5]: disrupted microtubules and loss of the microtubule network

COc1cc(/C=C\c2ccc(B(O)O)cc2)cc(OC)c1OC [Compound 8c, {4-[(Z)-2-(3,4,5-trimethoxyphenyl)vinyl]phenyl}boronic acid]
effects on interphase microtubules in A-10 cells [5]: disrupted microtubules and loss of the microtubule network

COc1cc(C(=O)c2cnc(OC)c(B(O)O)c2)cc(OC)c1OC [Compound 22, [2-Methoxy-5-(3,4,5-trimethoxybenzoyl)pyridin-3-yl]boronic acid]
activity in MiaPaca-2 (in words) [4]: dramatically reduced activity
IC50 [6]: > 40000 nM
activity (in words) ([6]; tubulin-based assays): no activity
activity in HCT-16 (in words) [7]: dramatically reduced activity

COc1cc(/C=C\c2ccccc2B(O)O)cc(OC)c1OC [Compound 8a, {2-[(Z)-2-(3,4,5-trimethoxyphenyl)vinyl]phenyl}boronic acid]
activity in MiaPaca-2 (in words) [4]: potency comparable to that of CA-4 and phenstatin
IC50 [6]: > 40000 nM

COc1cc(/C=C\c2cnc(OC)c(B(O)O)c2)cc(OC)c1OC [Compound 13, {2-Methoxy-5-[(Z)-2-(3,4,5-trimethoxyphenyl)vinyl]pyridin-3-yl}boronic acid]
cytotoxicity in MCF-7 cells (in words) [3]: mid-nanomolar cytotoxicity
lower activity compared to 1 in inhibition of MCF-7 cell proliferation ([3]; relative to compound 1): 23 fold
lower potency compared to 1 in inhibiting tubulin polymerization ([6]; relative to compound 1): 20 fold
IC50 ([7]; HCT16, read-out: IC50 in HCT-16): < 5000 nM
effects on interphase microtubules in A-10 cells [5]: disrupted microtubules and loss of the microtubule network

COc1ccc(/C=C\c2cc(OC)c(OC)c(OC)c2)cc1O [CA-4, Combretastatin A-4]
EC50 [8]: < 25 nM
IC50 [1]: 32 ± 20 nM
